Test results from ChEMBL document CHEMBL4699398, “The synthesis and biological evaluation of sanguinarine derivatives as anti-non-small cell lung cancer agents” (RSC Med Chem, 2020).
pIC50: −log10 of the molar value. Active and inactive are the calls of the source. The rule behind the calls is not given here.

Key:
A549 [1] = assay: Induction of apoptosis in human A549 cells assessed as necrotic cells at 3 uM after 48 hrs by Annexin V-FITC/7-AAD staining based flow cytometric method (reference value: 0.70 %); type: functional
A549 [2] = assay: Induction of apoptosis in human A549 cells assessed as viable cells at 3 uM after 48 hrs by Annexin V-FITC/7-AAD staining based flow cytometric method (reference value: 93.10 %); type: functional; settings: read-out: Activity
A549 [3] = assay: Induction of apoptosis in human A549 cells assessed as increase in ROS production incubated for 20 mins by DCFH-DA staining based flow cytometry analysis; type: functional, cell-based; settings: dose microM 0.3-3, time 20.0 min
How it was run: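 At 20 min after compound treatment, cells washed in PBS and loaded with 10 μM DCFH-DA in phenol red-free DMEM for 30 min at 37 °C in the dark; washed three times with PBS; DCF fluorescence of ROS-positive cells measured by flow cytometry with excitation at 488 nm.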

A549 [4] = assay: Induction of apoptosis in human A549 cells assessed as late apoptotic cells at 3 uM after 48 hrs by Annexin V-FITC/7-AAD staining based flow cytometric method (reference value: 2.94 %); type: functional
A549 [5] = assay: Induction of cell cycle arrest in human A549 cells assessed as accumulation in G0/G1 phase at 0.3 uM incubated for 24 hrs by […] propidium iodide staining based flow cytometry (reference value: 63.11 %); type: functional
NCI-H1975 [6] = assay: Induction of cell cycle arrest in human H1975 cells assessed as accumulation in G0/G1 phase at 0.3 uM incubated for 24 hrs by […] propidium iodide staining based flow cytometry (reference value: 62.86 %); type: functional
A549 [7] = assay: Induction of apoptosis in human A549 cells assessed as increase in cleaved caspase-9 level at 0.1 to 3 uM incubated for 24 hrs by Western blot analysis; type: functional, cell-based; settings: dose microM 0.1-3, time 24.0 hrs
How it was run: (§1)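 After treatment, cells harvested and lysed in RIPA buffer; equal protein loaded on 12% SDS-PAGE and transferred to PVDF; blocked in 5% milk 2 h at room temperature; primary antibodies (AKT, p-AKT, cleaved caspase-3, cleaved caspase-9, PARP; GAPDH loading control) overnight at 4 °C; HRP secondaries 2 h at room temperature; chemiluminescent detection.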

NCI-H1975 [8] = assay: Induction of cell cycle arrest in human H1975 cells assessed as accumulation in S phase at 1 uM incubated for 24 hrs by […] propidium iodide staining based flow cytometry (reference value: 14.13 %); type: functional
A549 [9] = assay: Induction of cell cycle arrest in human A549 cells assessed as accumulation in G2/M phase at 3 uM incubated for 24 hrs by […] propidium iodide staining based flow cytometry (reference value: 22.46 %); type: functional
A549 [10] = assay: Induction of cell cycle arrest in human A549 cells assessed as accumulation in G2/M phase at 0.3 uM incubated for 24 hrs by […] propidium iodide staining based flow cytometry (reference value: 22.46 %); type: functional
NCI-H1975 [11] = assay: Induction of apoptosis in human H1975 cells assessed as early apoptotic cells at 3 uM after 48 hrs by Annexin V-FITC/7-AAD staining based flow cytometric method (reference value: 6.50 %); type: functional
NCI-H1975 [12] = assay: Induction of apoptosis in human H1975 cells assessed as increase in Akt level at 0.1 to 3 uM incubated for 24 hrs by Western blot analysis; type: functional, cell-based; settings: dose microM 0.1-3, time 24.0 hrs; how it was run: as §1
NCI-H1975 [13] = assay: Induction of cell cycle arrest in human H1975 cells assessed as accumulation in S phase at 0.3 uM incubated for 24 hrs by […] propidium iodide staining based flow cytometry (reference value: 14.13 %); type: functional
A549 [14] = assay: Induction of cell cycle arrest in human A549 cells assessed as accumulation in G2/M phase at 1 uM incubated for 24 hrs by […] propidium iodide staining based flow cytometry (reference value: 22.46 %); type: functional
NCI-H1975 [15] = assay: Induction of cell cycle arrest in human H1975 cells assessed as accumulation in G2/M phase at 3 uM incubated for 24 hrs by […] propidium iodide staining based flow cytometry (reference value: 21.00 %); type: functional
NCI-H1975 [16] = assay: Induction of apoptosis in human H1975 cells assessed as late apoptotic cells at 1 uM after 48 hrs by Annexin V-FITC/7-AAD staining based flow cytometric method (reference value: 4.63 %); type: functional
NCI-H1975 [17] = assay: Antiproliferative activity against human H1975 cells assessed as inhibition of cell growth incubated for 72 hrs by CCK-8 assay; settings: NCI-H1975, 72 h
NCI-H1975 [18] = assay: Induction of apoptosis in human H1975 cells assessed as viable cells at 0.3 uM after 48 hrs by Annexin V-FITC/7-AAD staining based flow cytometric method (reference value: 88.02 %); type: functional; settings: read-out: Activity
NCI-H1975 [19] = assay: Induction of apoptosis in human H1975 cells assessed as increase in cleaved caspase-3 level at 0.1 to 3 uM incubated for 24 hrs by Western blot analysis; type: functional, cell-based; settings: dose microM 0.1-3, time 24.0 hrs; how it was run: as §1
NCI-H1975 [20] = assay: Induction of apoptosis in human H1975 cells assessed as late apoptotic cells at 0.3 uM after 48 hrs by Annexin V-FITC/7-AAD staining based flow cytometric method (reference value: 4.63 %); type: functional
A549 [21] = assay: Induction of apoptosis in human A549 cells assessed as increase in cleaved PARP level at 0.1 to 3 uM after 24 hrs by Western blot analysis; type: functional, cell-based; settings: dose microM 0.1-3, time 24.0 hrs; how it was run: as §1
NCI-H1975 [22] = assay: Induction of cell cycle arrest in human H1975 cells assessed as accumulation in G0/G1 phase at 3 uM incubated for 24 hrs by […] propidium iodide staining based flow cytometry (reference value: 62.86 %); type: functional
NCI-H1975 [23] = assay: Induction of cell cycle arrest in human H1975 cells assessed as accumulation in G2/M phase at 0.3 uM incubated for 24 hrs by […] propidium iodide staining based flow cytometry (reference value: 21.00 %); type: functional
NCI-H1975 [24] = assay: Induction of apoptosis in human H1975 cells assessed as early apoptotic cells at 1 uM after 48 hrs by Annexin-V-FITC/7-AAD staining based flow cytometric method (reference value: 6.50 %); type: functional
NCI-H1975 [25] = assay: Induction of cell cycle arrest in human H1975 cells assessed as accumulation in G2/M phase at 1 uM incubated for 24 hrs by […] propidium iodide staining based flow cytometry (reference value: 21.00 %); type: functional
A549 [26] = assay: Induction of apoptosis in human A549 cells assessed as early apoptotic cells at 0.3 uM after 48 hrs by Annexin V-FITC/7-AAD staining based flow cytometric method (reference value: 3.26 %); type: functional

SMILES: CN1c2c(ccc3cc4c(cc23)OCO4)-c2ccc3c(c2C1N1CCOCC1)OCO3 (stereo unspecified)
- Activity (A549 [1]): 1.65%
- viability at 3 µM (A549 [2]): 0.71%
- Activity (A549 [3]): Dose-dependent effect
- Activity (A549 [4]): 93.73%
- Activity (A549 [5]): 64.85%
- Activity (NCI-H1975 [6]): 62.04%
- Activity (A549 [7]): Active
- Activity (NCI-H1975 [8]): 12.43%
- Activity (A549 [9]): 13.56%
- Activity (A549 [10]): 20.27%
- Activity (NCI-H1975 [11]): 3.11%
- Activity (NCI-H1975 [12]): Active
- Activity (NCI-H1975 [13]): 14.07%
- Activity (A549 [14]): 14.29%
- Activity (NCI-H1975 [15]): 13.21%
- Activity (NCI-H1975 [16]): 19.17%
- pIC50 (NCI-H1975 [17]): 5.94
- viability at 0.3 µM (NCI-H1975 [18]): 82.5%
- Activity (NCI-H1975 [19]): Active
- Activity (NCI-H1975 [20]): 5.55%
- Activity (A549 [21]): Active
- Activity (NCI-H1975 [22]): 77.7%
- Activity (NCI-H1975 [23]): 23.51%
- Activity (NCI-H1975 [24]): 10.59%
- Activity (NCI-H1975 [25]): 19.67%
- Activity (A549 [26]): 4.92%
